Experimental data from ChEMBL document CHEMBL5390247, “Aryl azoles based scaffolds for disrupting tumor microenvironment” (Bioorg Med Chem, 2023).
Calls of active or inactive are those of the source. The calls are words filed in the database; no cut-off is given here.

Key:
[1] = Toxicity against interferon gamma-stimulated human THP-1 monocyte cells co-cultured with human HT-29 cells assessed as reduction in cell viability at 100 uM incubated for 48 hrs by flow cytometry analysis; format: cell-based; conditions: thp-1, 48 h
Method in brief: (§1)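 HT-29 cells at 10^5/well seeded and grown 24 h. Medium then replaced with medium containing IFN-γ (10 ng/ml), 5 × 10^5 THP-1 cells/well and compound at 100 µM; DMSO used as control. After 48 h, THP-1 cells collected from supernatant and cancer cells by trypsinisation. Both fixed in 4% paraformaldehyde and counted by flow cytometry relative to control.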

[2] = test system: HMEC-1; experiment: Antiangiogenic activity in HMEC-1 cells assessed as inhibition of endothelial microtubes formation at <75 uM incubated for 24 hrs by matrigel based imaging analysis; format: functional, cell-based; conditions: Homo sapiens
Method in brief: (§2)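 HMEC-1 cells at 2 × 10^4 cells/well seeded on Matrigel (10 mg/mL, gelled 30 min at 37 °C) in EGM-2MV medium with SingleQuots, allowed to attach 30 min at 37 °C. Compounds then added in medium; after 24 h at 37 °C, microtube formation/destruction evaluated from pictures.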

[3] = test system: HT-29; experiment: Immunomodulatory activity in human HT-29 cells co-cultured with interferon gamma-stimulated THP-1 cells assessed as relative PD-L1 protein expression in membrane at 100 uM incubated for 48 hrs by flow cytometry analysis relative to control; format: functional
[4] = test system: HT-29; experiment: Immunomodulatory activity in human HT-29 cells co-cultured with interferon gamma-stimulated THP-1 cells assessed as IL-6 level at 100 uM incubated for 48 hrs by ELISA analysis (reference value: 192 +/- 16 pg/ml); format: functional
Method in brief: (§3)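 HT-29 cells co-cultured with IFN-γ (10 ng/ml)-stimulated THP-1 cells and treated 48 h with compound at 100 µM. Culture media collected and IL-6 measured by human IL-6 ELISA, in pg/mL and as % of control. Mean of three experiments.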

[5] = test system: HT-29; experiment: Antiproliferative activity against human HT-29 cells assessed as relative c-Myc protein expression at 100 uM incubated for 48 hrs by flow cytometry analysis relative to control; format: functional
[6] = test system: HMEC-1; experiment: Antiangiogenic activity in HMEC-1 cells assessed as inhibition of endothelial microtubes formation at 100 uM incubated for 24 hrs by matrigel based imaging analysis; format: functional, cell-based; conditions: Homo sapiens; method in brief: as §2
[7] = test system: HT-29; experiment: Immunomodulatory activity in human HT-29 cells co-cultured with interferon gamma-stimulated THP-1 cells assessed as cell viability at 100 uM incubated for 48 hrs by flow cytometry analysis relative to control; format: functional; conditions: read-out: Activity; method in brief: as §1
[8] = test system: HT-29; experiment: Antiproliferative activity against human HT-29 cells assessed as relative VEGFR-2 protein expression in membrane at 100 uM incubated for 48 hrs by flow cytometry analysis relative to control; format: functional
[9] = test system: HT-29; experiment: Antiproliferative activity against human HT-29 cells assessed as reduction in IL-6 secretion at 100 uM incubated for 48 hrs by ELISA assay; format: functional, cell-based
Method in brief: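 HT-29 monocultures at 10^5 cells/well treated 48 h with compound at 100 µM in 500 µL growth medium. Media collected and secreted IL-6 measured with a human IL-6 ELISA kit.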

[10] = test system: HT-29; experiment: Immunomodulatory activity in human HT-29 cells co-cultured with interferon gamma-stimulated THP-1 cells assessed as reduction in IL-6 level at 100 uM incubated for 48 hrs by ELISA analysis relative to control; format: functional; design: scale not given: the % may be the effect or the level left; method in brief: as §3
[11] = test system: HT-29; experiment: Antiproliferative activity against human HT-29 cells assessed as relative PD-L1 protein expression in whole cell at 100 uM incubated for 48 hrs by flow cytometry analysis relative to control; format: functional
[12] = test system: HT-29; experiment: Immunomodulatory activity in human HT-29 cells co-cultured with interferon gamma-stimulated THP-1 cells assessed as relative CD-47 protein expression in membrane at 100 uM incubated for 48 hrs by flow cytometry analysis relative to control; format: functional
[13] = test system: HT-29; experiment: Immunomodulatory activity in human HT-29 cells co-cultured with interferon gamma-stimulated THP-1 cells assessed as relative IL-6 level at 100 uM incubated for 48 hrs by ELISA analysis relative to control; format: functional; method in brief: as §3
[14] = test system: HEK293; experiment: Anti-vasculogenic activity against HEK293 cells assessed as disruption of tube-like structures at <75 uM incubated for 24 hrs by Matrigel based imaging analysis; format: functional, cell-based; conditions: Homo sapiens
Method in brief: (§4)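 HEK-293 cells seeded at 5 × 10^4 cells/well on Matrigel (pre-incubated with medium 24 h at 37 °C), grown 24 h at 37 °C until tube-like structures form; compounds then added in medium and incubated a further 24 h at 37 °C. Disruption of preformed tube-like structures assessed by imaging.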

[15] = test system: HT-29; experiment: Antiproliferative activity against human HT-29 cells assessed as relative VEGFR-2 protein expression in whole cell at 100 uM incubated for 48 hrs by flow cytometry analysis relative to control; format: functional
[16] = test system: HT-29; experiment: Antiproliferative activity against human HT-29 cells assessed as relative PD-L1 protein expression in membrane at 100 uM incubated for 48 hrs by flow cytometry analysis relative to control; format: functional
[17] = test system: HEK293; experiment: Anti-vasculogenic activity against HEK293 cells assessed as disruption of tube-like structures at 100 uM incubated for 24 hrs by Matrigel based imaging analysis; format: functional, cell-based; conditions: Homo sapiens; method in brief: as §4
[18] = test system: MCF7; experiment: Antiproliferative activity against human MCF7 cells assessed as reduction in cell viability incubated for 48 hrs by MTT assay; format: functional, cell-based; conditions: MCF7, 48 h
Method in brief: (§5)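 MTT dye-reduction assay. Cells at 5 × 10^3/well in DMEM with 10% FBS, treated with serial dilutions of compound (DMSO stocks) for 2 days at 37 °C, 5% CO2. MTT added for a further 3 h, formazan dissolved in DMSO, absorbance read at 550 nm. Viability expressed as % of untreated cells; IC50 determined graphically from three independent experiments.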

[19] = test system: HT-29; experiment: Antiproliferative activity against human HT-29 cells assessed as reduction in cell viability incubated for 48 hrs by MTT assay; format: functional, cell-based; conditions: HT-29, 48 h; method in brief: as §5
[20] = Cytotoxicity against HEK293 cells assessed as reduction in cell viability incubated for 48 hrs by MTT assay; format: toxicity, cell-based; conditions: human; method in brief: as §5
[21] = test system: A549; experiment: Antiproliferative activity against human A549 cells assessed as reduction in cell viability incubated for 48 hrs by MTT assay; format: functional, cell-based; conditions: A549, 48 h; method in brief: as §5
[22] = test system: HT-29; experiment: Immunomodulatory activity in human HT-29 cells co-cultured with interferon gamma-stimulated THP-1 cells assessed as inhibition of CD-47 protein expression at 100 uM incubated for 48 hrs by flow cytometry analysis relative to control; format: functional
[23] = test system: HT-29; experiment: Immunomodulatory activity in human HT-29 cells co-cultured with interferon gamma-stimulated THP-1 cells assessed as inhibition of cell growth at 100 uM incubated for 48 hrs by flow cytometry analysis relative to control; format: functional; method in brief: as §1
[24] = test system: HT-29; experiment: Immunomodulatory activity in human HT-29 cells co-cultured with interferon gamma-stimulated THP-1 cells assessed as reduction in number of cells at 100 uM incubated for 48 hrs; format: functional, cell-based; method in brief: as §1
[25] = test system: HT-29; experiment: Immunomodulatory activity in human HT-29 cells co-cultured with interferon gamma-stimulated THP-1 cells assessed as induction of morphological changes by measuring cell shrinkage at 100 uM incubated for 48 hrs; format: functional, cell-based
Method in brief: (§6)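 HT-29 cells co-cultured with IFN-γ-stimulated THP-1 cells and treated 48 h with compounds at 100 µM, with DMSO as control. Cell shrinkage and rounded morphology assessed by microscopy images.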

[26] = test system: HT-29; experiment: Immunomodulatory activity in human HT-29 cells co-cultured with interferon gamma-stimulated THP-1 cells assessed as induction of morphological changes by measuring rounded cell morphology at 100 uM incubated for 48 hrs; format: functional, cell-based; method in brief: as §6

Row | Compound | Activity [1] | Activity [2] | Activity [3] [%] | Activity [4] [pg/mL] | Activity [5] [%] | Activity [6] | viability at 100 µM [7] [%] | Activity [8] [%] | Activity [9] | Activity [11] [%] | Activity [12] [%] | Activity [13] [%] | Activity [14] | Activity [15] [%] | Activity [16] [%] | Activity [17] | IC50 [18] [µM] | IC50 [19] [µM] | IC50 at 48 h [20] [µM] | IC50 [21] [µM] | also measured
1 | Nc1cccc(-c2nnn(Cc3ccccc3Cl)n2)c1 | Non-Toxic | inactive | 93 | 6 | >100 | Active | 61 | 96 | inactive | >100 | 86 | 3 | inactive | 92 | 95 | Active |  |  |  |  | Activity [10]: >95%
2 | O=[N+]([O-])c1cccc(-c2nnn(Cc3ccc(Cl)cc3)n2)c1 | Non-Toxic |  | 93 |  | 90 |  | 93 | 95 |  | 87 | 88 |  |  | 45 | 93 |  | 84 | > 100 | > 100 | > 100 | 
3 | Cc1cccc(Cn2nnc(-c3cccc(N)c3)n2)c1 | Non-Toxic |  | 99 |  | >100 |  | 15 | >100 |  | 81 | 69 |  |  | >100 | >100 |  |  |  |  |  | inhibition at 100 µM [22]: > 30%; inhibition at 100 µM [23]: > 70%
4 | O=[N+]([O-])c1cccc(-c2nnn(Cc3ccccc3Cl)n2)c1 | Non-Toxic |  | 108 |  | 86 |  | 44 | 97 |  | 89 | 87 |  |  | 53 | 98 |  | > 100 | 81 | > 100 | > 100 | 
5 | Cc1ccc(Cn2nnc(-c3cccc(N)c3)n2)cc1 | Non-Toxic |  | 90 |  |  |  | 28 |  |  |  | 67 |  |  |  |  |  |  |  |  |  | inhibition at 100 µM [22]: > 30%; inhibition at 100 µM [23]: > 70%
6 | Nc1cccc(-c2cn(Cc3ccc(Cl)cc3)nn2)c1 | Non-Toxic | inactive | 140 | 189 |  | Active | 5 |  | inactive |  | 91 | 98 | inactive |  |  | Active |  |  |  |  | Activity [24]: Active; inhibition at 100 µM [23]: > 90%; Activity [25]: Active; Activity [26]: Active
7 | Nc1cccc(-c2nnn(Cc3cccc(Cl)c3)n2)c1 | Non-Toxic | inactive | 94 | 6 | 76 | Active | 48 | 97 | inactive | 97 | 95 | 3 | inactive | 99 | >100 | Active | 88 | 81 | > 100 | > 100 | Activity [10]: >95%
8 | O=[N+]([O-])c1cccc(-c2nnn(Cc3ccc(Br)cc3)n2)c1 | Non-Toxic |  | 93 |  | 72 |  | 52 | 96 |  | 93 | 87 |  |  | 71 | >100 |  | > 100 | > 100 | > 100 | 39 | 
9 | Nc1cccc(-c2cn(Cc3ccc(Br)cc3)nn2)c1 | Non-Toxic | inactive | 154 | 183 |  | Active | 8 |  | inactive |  | 92 | 95 | inactive |  |  | Active |  |  |  |  | Activity [24]: Active; inhibition at 100 µM [23]: > 90%; Activity [25]: Active; Activity [26]: Active
10 | COc1ccc(Cn2nnc(-c3cccc(N)c3)n2)cc1 | Non-Toxic |  | 100 |  | 75 |  | 45 | >100 |  | 99 | 58 |  |  | 75 | >100 |  |  |  |  |  | inhibition at 100 µM [22]: > 30%; Activity [24]: Active; Activity [25]: Active; Activity [26]: Active
11 | Nc1cccc(-c2nnn(Cc3ccc(Cl)cc3)n2)c1 | Non-Toxic | inactive | 114 | 11 | 80 | Active | 22 | >100 | inactive | 99 | 93 | 6 | inactive | 96 | >100 | Active | > 100 | 72 | 91 | > 100 | inhibition at 100 µM [23]: > 70%; Activity [10]: 94%
